Source: ChEMBL document CHEMBL1131440, “Synthesis and potent antifolate activity and cytotoxicity of B-ring deaza analogues of the nonpolyglutamatable dihydrofolate reductase inhibitor Nalpha-(4-amino-4-deoxypteroyl)-Ndelta-hemiphthaloyl- L-ornithine (PT523)” (J Med Chem, 1998)

How the values were obtained:
U-251 = assay: Compound was evaluated for in vitro activity against U251 CNS cell lines (Human tumor cells ); format: functional, cell-based
How it was run: (§1)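 NCI Developmental Therapeutics Program human tumor cell panel; drug exposure in 96-well plates for the last 48 h of a 72-h incubation, then cells stained for total protein with sulforhodamine B per the standard NCI protocol. Data supplied by NCI.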

SF-268 = assay: Compound was evaluated for in vitro activity against SF-268 CNS cell lines (Human tumor cells ); format: functional, cell-based; how it was run: as §1
RXF 393 = assay: Compound was evaluated for in vitro activity against RXF-393 kidney cell lines (Human tumor cells ); format: functional, cell-based; how it was run: as §1
HCC 2998 = assay: Compound was evaluated for in vitro activity against HCC2998 Colon cell lines (Human tumor cells ); format: functional, cell-based; how it was run: as §1
SK-MEL-28 = assay: Compound was evaluated for in vitro activity against SK-MEL28 Melanoma cell lines (Human tumor cells ); format: functional, cell-based; how it was run: as §1
SK-MEL-2 = assay: Compound was evaluated for in vitro activity against SK-MEL-2 Melanoma cell lines (Human tumor cells ); format: functional, cell-based; how it was run: as §1
786-0 = assay: Compound was evaluated for in vitro activity against 786-0 kidney cell lines (Human tumor cells ); format: functional, cell-based; how it was run: as §1
EKVX = assay: Compound was evaluated for in vitro activity against EKVX lung cancer cell lines (Human tumor cells ); format: functional, cell-based; how it was run: as §1
OVCAR-3 = assay: Compound was evaluated for in vitro activity against OVCAR-3 Ovary cell lines (Human tumor cells ); format: functional, cell-based
How it was run: (§2)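 Total protein then stained with sulforhodamine B following the standard NCI protocol. Data supplied by the NCI Developmental Therapeutics Program.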

MDA-MB-435 = assay: Compound was evaluated for in vitro activity against MDA-MB-435 breast cancer cell lines (Human tumor cells ); format: functional, cell-based; how it was run: as §1
OVCAR-5 = assay: Compound was evaluated for in vitro activity against OVCAR-5 Ovary cell lines (Human tumor cells ); format: functional, cell-based; how it was run: as §1
BT-549 = assay: Compound was evaluated for in vitro activity against BT-549 breast cancer cell lines (Human tumor cells ); format: functional, cell-based; how it was run: as §1
A549 = assay: Compound was evaluated for in vitro activity against A549/ATCC lung cancer cell lines (Human tumor cells )
RPMI-8226 = assay: Compound was evaluated for in vitro activity against RPMI-8226 leukemia cell lines (Human tumor cells ); format: functional, cell-based; how it was run: as §1
DU-145 = assay: Compound was evaluated for in vitro activity against DU-145 prostate cell lines (Human tumor cells ); format: functional, cell-based; how it was run: as §1
UACC-257 = assay: Compound was evaluated for in vitro activity against UACC-257 Melanoma cell lines (Human tumor cells ); format: functional, cell-based; how it was run: as §1
UACC-62 = assay: Compound was evaluated for in vitro activity against UACC-62 Melanoma cell lines (Human tumor cells ); format: functional, cell-based; how it was run: as §1
TK-10 = assay: Compound was evaluated for in vitro activity against TK-10 kidney cell lines (Human tumor cells ); format: functional, cell-based; how it was run: as §1
SK-MEL-5 = assay: Compound was evaluated for in vitro activity against SK-MEL-5 Melanoma cell lines (Human tumor cells ); format: functional, cell-based; how it was run: as §1
CCRF-CEM = assay: Compound was evaluated for in vitro activity against CCRF-CEM leukemia cell lines (Human tumor cells ); format: functional, cell-based; how it was run: as §1
NCI-H23 = assay: Compound was evaluated for in vitro activity against NCI-H23 lung cancer cell lines (Human tumor cells ); format: functional, cell-based; how it was run: as §1
KM12 = assay: Compound was evaluated for in vitro activity against KM-12 Colon cell lines (Human tumor cells ); format: functional, cell-based; how it was run: as §1
ACHN = assay: Compound was evaluated for in vitro activity against ACHN kidney cell lines (Human tumor cells ); format: functional, cell-based; how it was run: as §1
HL-60 = assay: Compound was evaluated for in vitro activity against HL-60(TB) leukemia cell lines (Human tumor cells ); format: functional, cell-based; how it was run: as §1
NCI-H460 = assay: Compound was evaluated for in vitro activity against NCI-H460 lung cancer cell lines (Human tumor cells ); format: functional, cell-based; how it was run: as §1
Hs-578T = assay: Compound was evaluated for in vitro activity against Hs 578.T breast cancer cell lines (Human tumor cells ); format: functional, cell-based; how it was run: as §1
LOX IMVI = assay: Compound was evaluated for in vitro activity against LOXIMV1 Melanoma cell lines (Human tumor cells ); format: functional, cell-based; how it was run: as §2
M14 = assay: Compound was evaluated for in vitro activity against M14 Melanoma cell lines (Human tumor cells ); format: functional, cell-based; how it was run: as §1
NCI-H522 = assay: Compound was evaluated for in vitro activity against NCI-H522 lung cancer cell lines (Human tumor cells ); format: functional, cell-based; how it was run: as §1
T47D = assay: Compound was evaluated for in vitro activity against T-47D breast cancer cell lines (Human tumor cells ); format: functional, cell-based; how it was run: as §1
OVCAR-8 = assay: Compound was evaluated for in vitro activity against OVCAR-8 Ovary cell lines (Human tumor cells ); format: functional, cell-based; how it was run: as §1
NCI/ADR-RES = assay: Compound was evaluated for in vitro activity against NCI/ADR-RES breast cancer cell lines (Human tumor cells ); format: functional, cell-based; how it was run: as §2
SF-539 = assay: Compound was evaluated for in vitro activity against SF-539 CNS cell lines (Human tumor cells ); format: functional, cell-based; how it was run: as §2
HCT-116 = assay: Compound was evaluated for in vitro activity against HCT116 Colon cell lines (Human tumor cells ); format: functional, cell-based; how it was run: as §1
Malme-3M = assay: Compound was evaluated for in vitro activity against MALME-3M Melanoma cell lines (Human tumor cells ); format: functional, cell-based; how it was run: as §1
[1] = Compound was tested for in vitro antitumor activity, using SCC25 human head and neck squamous carcinoma cells; format: functional; details: SCC-25
How it was run: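 Clonogenic assay: SCC25 cells exposed to graded drug concentrations for 72 h at 37 °C, 5% CO2, in DMEM with 10% FBS and hydrocortisone ([…]). Then replated as single cells at drug-dependent densities and grown in drug-free medium 10-14 days. Colonies stained with crystal violet; only colonies of ≥50 cells scored. IC50 is mean ± SD of ≥3 assays on different days.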

NCI-H226 = assay: Compound was evaluated for in vitro activity against NCI-H226 lung cancer cell lines (Human tumor cells ); format: functional, cell-based; how it was run: as §1
HOP-92 = assay: Compound was evaluated for in vitro activity against HOP-92 lung cancer cell lines (Human tumor cells ); format: functional, cell-based; how it was run: as §1
PC-3 = assay: Compound was evaluated for in vitro activity against PC-3 prostate cell lines (Human tumor cells ); format: functional, cell-based; how it was run: as §1
SNB- = assay: Compound was evaluated for in vitro activity against […] CNS cell lines (Human tumor cells ); format: functional, cell-based; how it was run: as §1
IGROV-1 = assay: Compound was evaluated for in vitro activity against IGROV1 Ovary cell lines (Human tumor cells ); format: functional, cell-based; how it was run: as §1
MOLT-4 = assay: Compound was evaluated for in vitro activity against MOLT-4 leukemia cell lines (Human tumor cells ); format: functional, cell-based; how it was run: as §1
COLO 205 = assay: Compound was evaluated for in vitro activity against COLO 205 Colon cell lines (Human tumor cells ); format: functional, cell-based; how it was run: as §2
A498 = assay: Compound was evaluated for in vitro activity against A498 kidney cell lines (Human tumor cells ); format: functional, cell-based; how it was run: as §1
Dihydrofolate reductase = molecular target: T1, Dihydrofolate reductase (Homo sapiens, UniProt P00374); assay: Compound was evaluated for the inhibition of Dihydrofolate reductase at concentration ranged from 0.15-0.50 uM
T1 sequence (P00374 whole entry): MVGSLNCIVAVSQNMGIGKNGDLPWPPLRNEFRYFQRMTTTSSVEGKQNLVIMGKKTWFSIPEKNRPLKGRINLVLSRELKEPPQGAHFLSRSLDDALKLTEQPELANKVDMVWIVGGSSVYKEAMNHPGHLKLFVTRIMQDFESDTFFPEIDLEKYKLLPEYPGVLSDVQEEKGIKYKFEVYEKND

SR = assay: Compound was evaluated for in vitro activity against SR leukemia cell lines (Human tumor cells ); format: functional, cell-based; how it was run: as §1
K562 = assay: Compound was evaluated for in vitro activity against K562 leukemia cell lines (Human tumor cells ); format: functional, cell-based; how it was run: as §1
HCT-15 = assay: Compound was evaluated for in vitro activity against HCT-15 Colon cell lines (Human tumor cells ); format: functional, cell-based; how it was run: as §1
SF-295 = assay: Compound was evaluated for in vitro activity against SF-295 CNS cell lines (Human tumor cells ); format: functional, cell-based; how it was run: as §1
MCF7 = assay: Compound was evaluated for in vitro activity against MCF-7 breast cancer cell lines (Human tumor cells ); format: functional, cell-based; how it was run: as §2
OVCAR-4 = assay: Compound was evaluated for in vitro activity against OVCAR-4 Ovary cell lines (Human tumor cells ); format: functional, cell-based; how it was run: as §1

Question: Which results are given for `Cc1c(CNc2ccc(C(=O)NC(CCCNC(=O)c3ccccc3C(=O)O)C(=O)O)cc2)cnc2nc(N)nc(N)c12` (centres undefined)?
Answer: IC50 (U-251): 3.6 nM; IC50 (SF-268): 0.36 nM; IC50 (RXF 393): 380 nM; IC50 (HCC 2998): 0.9 nM; IC50 (SK-MEL-28): 190 nM; IC50 (SK-MEL-2): > 1000 nM; IC50 (786-0): < 0.1 nM; IC50 (EKVX): 2.5 nM; IC50 (OVCAR-3): 17 nM; IC50 (MDA-MB-435): 0.6 nM; IC50 (OVCAR-5): 200 nM; IC50 (BT-549): > 1000 nM; IC50 (A549): 0.42 nM; IC50 (RPMI-8226): 0.84 nM; IC50 (DU-145): < 1 nM; IC50 (UACC-257): 470 nM; IC50 (UACC-62): 0.4 nM; IC50 (TK-10): > 1000 nM; IC50 (SK-MEL-5): 0.64 nM; IC50 (CCRF-CEM): 0.57 nM; IC50 (NCI-H23): 1.5 nM; IC50 (KM12): 0.52 nM; IC50 (ACHN): 0.39 nM; IC50 (HL-60): < 1 nM; IC50 (NCI-H460): 0.38 nM; IC50 (Hs-578T): 100 nM; IC50 (LOX IMVI): < 0.1 nM; IC50 (M14): 0.66 nM; IC50 (NCI-H522): 1.5 nM; IC50 (T47D): > 1000 nM; IC50 (OVCAR-8): 0.32 nM; IC50 (NCI/ADR-RES): 0.3 nM; IC50 (SF-539): 0.46 nM; IC50 (HCT-116): 0.58 nM; IC50 (Malme-3M): 47 nM; IC50 [1]: 0.72 nM; IC50 (NCI-H226): 0.62 nM; IC50 (HOP-92): > 1000 nM; IC50 (PC-3): < 0.1 nM; IC50 (SNB-): 2.2 nM; IC50 (IGROV-1): 0.52 nM; IC50 (MOLT-4): 0.57 nM; IC50 (COLO 205): 6.7 nM; IC50 (A498): > 1000 nM; Ki (Dihydrofolate reductase): 0.0004 nM; IC50 (SR): 0.45 nM; IC50 (K562): < 0.1 nM; IC50 (HCT-15): 0.45 nM; IC50 (SF-295): 0.59 nM; IC50 (MCF7): 0.7 nM; IC50 (OVCAR-4): > 1000 nM

Question: With `Nc1nc(N)c2cc(CNc3ccc(C(=O)NC(CCCNC(=O)c4ccccc4C(=O)O)C(=O)O)cc3)ccc2n1` (centres undefined) as the molecule, how does the IC50 [1] read?
Answer: The IC50 was 0.61 nM.

Question: For `Nc1nc(N)c2c(Cl)c(CNc3ccc(C(=O)NC(CCCNC(=O)c4ccccc4C(=O)O)C(=O)O)cc3)ccc2n1` (centres undefined), which IC50 [1] is on record?
Answer: Its IC50 is 0.33 nM.

Question: And the Ki (Dihydrofolate reductase)?
Answer: Its Ki is 0.00011 nM.

Question: Which results are given for `CN(Cc1cnc2nc(N)nc(N)c2n1)c1ccc(C(=O)N[C@@H](CCC(=O)O)C(=O)O)cc1` [METHOTREXATE]?
Answer: IC50 (U-251): 63 nM; IC50 (RXF 393): > 1000 nM; IC50 (HCC 2998): 110 nM; IC50 (SK-MEL-28): > 1000 nM; IC50 (SK-MEL-2): > 1000 nM; IC50 (EKVX): > 1000 nM; IC50 (MDA-MB-435): > 1000 nM; IC50 (OVCAR-5): 980 nM; IC50 (BT-549): > 1000 nM; IC50 (A549): 33 nM; IC50 (RPMI-8226): 33 nM; IC50 (DU-145): 45 nM; IC50 (UACC-257): 790 nM; IC50 (TK-10): > 1000 nM; IC50 (CCRF-CEM): 29 nM; IC50 (KM12): 33 nM; IC50 (HL-60): 39 nM; IC50 (Hs-578T): > 1000 nM; IC50 (M14): 32 nM; IC50 (NCI-H522): 450 nM; IC50 (T47D): > 1000 nM; IC50 (Malme-3M): > 1000 nM; IC50 [1]: 15 nM; IC50 (NCI-H226): > 1000 nM; IC50 (HOP-92): > 1000 nM; IC50 (PC-3): 27 nM; IC50 (SNB-): > 1000 nM; IC50 (IGROV-1): 65 nM; IC50 (MOLT-4): 28 nM; IC50 (COLO 205): 870 nM; IC50 (A498): > 1000 nM; IC50 (SR): 33 nM; IC50 (K562): 26 nM; IC50 (SF-295): 36 nM; IC50 (OVCAR-4): > 1000 nM
